Data on 2 molecules can be found in PMC11092366 (RSC Advances, 2024).

Data set [1] addresses L. donovani DNA topoisomerase I. Conditions: L. donovani DNA topoisomerase I poison; cited from earlier work.
Data set [2] has as its system L. infantum MHOM/TN/80/IPT1 promastigotes. Nature of the data set: L. infantum viability assay. It counts as cell-based, Leishmania infantum. Put shortly: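 Late log/stationary promastigotes, kept in EMTM at 26–28 °C, then RPMI-PY. Plated at 2.5 × 10^6 parasites per mL with 20 μM test compound, 72 h, 26 °C, in duplicate, miltefosine as positive control. Viability by CellTiter 96 aqueous assay gives % inhibition. SI is THP-1 CC50 divided by promastigote IC50. IC50 comes from 20–0.31 μM dilutions, fitted by nonlinear regression with unconstrained Hill slope.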

Data set [3] in a line: Cytotoxicity on PMA-differentiated THP-1 cells. Type of data set: cell-based. Conditions: human, PMA-differentiated macrophage-like THP-1 cells. Put shortly: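 Human THP-1 cells grown in RPMI-1640 with 10% heat-inactivated FBS, 2 mM L-glutamine, penicillin and streptomycin at 37 °C, 5% CO2. Seeded at 5 × 10^6 cells per mL and differentiated 48 h with 20 ng mL−1 PMA. After adhesion, exposed to 1:2 dilutions (100 to 3.12 μM), in duplicate, with untreated and miltefosine controls. CellTiter 96 aqueous read-out; CC50 by nonlinear regression, mean and 95% CI.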

Turning to `c1ccc2c(Cc3c[nH]c4ccccc34)c[nH]c2c1` [DIM, 3,3′-Diindolylmethane], the IC50 in data set [1] was 1.2 µM.
Turning to `CCCCCCCCCCCCCCCCOP(=O)([O-])OCC[N+](C)(C)C` [MILT, Miltefosine], in data set [2] (CC50 THP-1 / IC50 L. infantum promastigotes), the “SI (selectivity index = CC50/IC50)” value is 9.9. In data set [2] (Leishmania infantum, 72 h, read-out: L. infantum IC50 (μM) (95% CI), L. infantum MHOM/TN/80/IPT1 promastigotes, 72 h, mean and 95% CI, duplicate experiments), the IC50 was determined as 3.7 µM. The molecule also came in with a half-maximal cytotoxic concentration (CC50) in data set [3] of 36.6 µM.
